Assay outcomes from PubChem BioAssay.
Mdm2 ligase inh: Mdm2 E3 ligase (human) inhibition | hit rate 0.11% among 210,000 | cell-based MDM2 ubiquitination luciferase reporter, 2 h; 0 = plate control, 100 = twice control, blank-subtracted | Q00987 | AID 1230 | signal enhancement, % at 5 µM;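 active means signal enhancement of 30% or more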;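 further: luminescence tracks abundance of the self-degrading MDM2-luciferase fusion protein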
Target sequence (Q00987 whole entry, looked up, the tested form may be a part): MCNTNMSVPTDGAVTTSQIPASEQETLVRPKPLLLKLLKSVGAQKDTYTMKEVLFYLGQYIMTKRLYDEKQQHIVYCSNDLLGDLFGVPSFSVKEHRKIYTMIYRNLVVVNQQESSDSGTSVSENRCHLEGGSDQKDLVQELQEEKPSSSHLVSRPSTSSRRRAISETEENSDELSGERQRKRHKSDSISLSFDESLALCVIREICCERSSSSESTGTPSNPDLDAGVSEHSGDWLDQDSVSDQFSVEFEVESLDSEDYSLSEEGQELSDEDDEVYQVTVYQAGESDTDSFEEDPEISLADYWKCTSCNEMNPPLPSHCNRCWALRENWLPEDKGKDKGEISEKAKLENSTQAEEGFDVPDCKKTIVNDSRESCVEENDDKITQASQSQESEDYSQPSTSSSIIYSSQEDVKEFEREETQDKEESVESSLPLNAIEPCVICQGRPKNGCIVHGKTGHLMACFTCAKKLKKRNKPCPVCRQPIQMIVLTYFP
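Buffer or medium: Cells held in DMEM | Assay system: Stable mammalian line carrying autodegrading MDM2–luciferase fusion reporter | Quantity: 2000 cells/well | Times: 4 h settle plus 2 h compound, 37 °C | Doses: One concentration, 5 µM, with 0.2% DMSO | Technique: Luminescence with SteadyLite reagent, 15 min at room temperature | Benchmarks: Plate controls and plate blanks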
Lipid droplet: hepatic lipid droplet formation modulation; inhibition, % at 6.5 µM; hit rate 0.4% among 240,000; AML12 mouse hepatocytes, oleate lipid droplets, BODIPY imaging;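 active means lipid droplet intensity inhibited by at least 50%, with more than 500 cells counted; inconclusive means wells with under 300 cells, treated as cytotoxic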
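Assay system: AML12 mouse liver cells | Compound dosing: One dose, 6.5 µM compound | Read-out basis: Droplet intensity reduction, % inhibition | Measured by: Fluorescence imaging, 20x objective, two fields per well | Schedule: Overnight treatment with compound plus oleate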
p-CIP stab down: lowers stability of the mouse p/CIP coactivator protein; hit rate 0.01% among 290,000; F442A p/CIP-EGFP cells, EGFP fluorescence, 16 h; decrease of EGFP signal, % at 10 µM; Q05BA5;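 active means EGFP signal decrease of at least 30% at 10 µM or well 3 SD below plate mean, unless failing retest; inactive means the rest, including hits failing retest or dose response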
Numbers stand for hits; - = inactive; ? = inconclusive; . = no result given. Only a selection was taken, and hits are over-represented in it overall.

SMILES | Mdm2 ligase inh | Lipid droplet | p-CIP stab down
COc1ccc(NC(=O)CCC(=O)OCc2ccc([N+](=O)[O-])cc2)cc1 | - | - | -
Cc1onc(-c2ccccc2Cl)c1C(N)=O | - | . | -
Cc1nn(CC(=O)NCCCc2ccccc2)c(=O)c2cccn12 | . | - | -
COc1ccc(C)cc1NC(=O)CSc1nc2ccccc2nc1N1CCCCC1 | . | - | -
Cc1cccc(S(=O)(=O)NNC(=O)Cc2cccn2C)c1 | - | - | -
COc1ccc(-c2nc(C)c(C(C)=O)n2O)cc1 | 30.3 | . | -
O=[N+]([O-])c1cc(S(=O)(=O)N2CCCCC2)ccc1NCCCN1CCOCC1 | - | - | -
Cc1ccc(-n2c(N)c(C(=O)Nc3c(C)n(C)n(-c4ccccc4)c3=O)c3nc4ccccc4nc32)cc1C | - | 69.5 | -
Cc1noc(C)c1COc1ccc(C(=O)NCc2ccccn2)cc1 | 68.4 | - | -
CCCNC(=O)CN1C(=O)NC(CCc2ccccc2)C1=O (centres undefined) | - | - | -
CC1(C(=O)OCC(=O)Nc2ccc3ccccc3c2)CC1(Cl)Cl (centres undefined) | - | - | -
CCOc1ccc(CCNC(=O)CCc2nc(-c3ccc(C)cc3)no2)cc1OCC | - | . | -
O=C(O)c1ccc2c(c1)N(Cc1ccccc1F)C(=O)c1ccccc1S2=O (centres undefined) | 71.0 | - | -
COC(=O)c1c(-c2ccccc2Cl)noc1/C=C/N(C)C | 42.5 | - | -
COc1ccccc1NC(=O)NC1(C(=O)NCC2CCCO2)CCCCC1 (centres undefined) | . | - | -
Cc1nc(NC(=O)/C=C/c2ccccc2)n[nH]1 | 39.2 | ? | -
CCCNC(=O)Cn1cccc1C(=O)c1ccccc1 | - | . | -
CCOC(=O)C(NC(=O)c1cccc(Cl)c1)(OCc1ccccc1)C(F)(F)F (centres undefined) | - | 70.9 | -
O=C(CSc1nc2ccccc2nc1N1CCCC1)Nc1ccc(F)cc1 | . | - | -
COc1cccc(/C=N/N2CCN(C3c4ccccc4-c4ccccc43)CC2)c1O | - | 57.3 | -
CC1CCCN(C(=O)C2CC(=O)N(c3ccc(Cl)cc3)C2)C1 (centres undefined) | . | - | -
O=C(CSc1ccc2c(c1)OCCO2)Nc1cccnc1 | - | - | -
O=C(Nc1ccc(-c2nc3ncccc3o2)cc1)c1ccco1 | - | - | -
COc1ccccc1N=C1NC(=O)/C(=C/c2ccc(N(C)C)cc2)S1 | . | - | -
COC(=O)C1=C(C(=O)OC)[C@@H]2N(C)c3ccc(OC)cc3[C@@]23C[C@@H](C(=O)OC)N=C3N1 | 35.8 | - | -
SMILES | Mdm2 ligase inh | Lipid droplet | p-CIP stab down
COc1cccc(/C=N/NC(=O)c2[nH]c(C)c(C(=O)N/N=C/c3cccc(OC)c3)c2C)c1 | 36.0 | - | -
Cc1ccc(CS(=O)(=O)Cc2ccc(C(=O)NCCc3ccccc3)o2)cc1 | . | - | -
COc1ccc(NC(=O)/C(Cl)=C(/Cl)S(=O)Cc2ccc(Cl)cc2)cn1 (centres undefined) | 39.3 | - | .
Cc1cc(C(=O)NC2CCCc3c2cnn3-c2cccc(C)c2C)no1 (centres undefined) | . | - | -
O=C(NC1=C(Nc2ccc(Cl)cc2)C(=O)c2ccccc2C1=O)c1ccccc1 | - | - | -
O=C(CSc1nnc(-c2cnccn2)n1Cc1ccco1)c1ccc2ccccc2c1 | - | . | 47.4
Cc1cc(=O)n2[nH]c(N3C(=O)CCC3=O)nc2n1 | 30.4 | . | -
CC(=O)Nc1ccc(NC2=C(Cl)C(=O)c3ccccc3C2=O)cc1 | - | - | -
CCCOC(=O)c1ccc(NC(=O)/C=C/c2cccs2)cc1 | - | 80.0 | -
O=C(COC(=O)C1CCN(S(=O)(=O)c2ccc3c(c2)OCCO3)CC1)Nc1cccc2ccccc12 | - | - | -
O=C(CSC1CC(=O)N(c2ccc(C(=O)O)cc2)C1=O)Nc1ccc(Cl)cc1 (centres undefined) | - | - | -
O=C(NC(=S)NCc1ccccc1)c1cccc(Cl)c1 | . | - | -
CCSc1nc2ccccc2n1C(=O)/C=C/c1ccc(OC)c(OC)c1 | 64.6 | - | -
CCOC(=O)C1CCN(C(=S)Nc2cc(C)ccc2C)CC1 | 98.2 | - | -
Cn1c2ccccc2c2cc(/C=C(\NC(=O)c3ccccc3)C(=O)O)ccc21 | . | - | -
CCCn1nnc(NC(=O)/C=C/c2ccccc2)n1 | - | - | -
Cc1nn(-c2ccccc2)c(N2CCCC2)c1/C=N/Nc1ccc(S(=O)(=O)Nc2ccccc2)cc1[N+](=O)[O-] | - | 82.2 | -
CNC1(C(N)=O)CCNCC1 | . | - | 38.8
Cc1noc(C)c1COc1ccc(C(=O)Nc2ccccn2)cc1 | . | - | -
CC(Sc1nncs1)C(=O)NC1CCCCC1C (centres undefined) | . | - | -
N#Cc1c(N)nc2c(c1-c1ccccc1)CCCC2 | - | - | -
CC1C/C(=C/c2ccccn2)C(=O)/C(=C/c2ccccn2)C1 (centres undefined) | 46.0 | ? | -
CCN(CCn1cccn1)C(=O)c1cc(COc2cccc3cccnc23)on1 | - | - | -
CC(C)c1ccc(OCc2cccc(C(=O)N/N=C/c3cccnc3)c2)cc1 | 33.5 | - | -
Cc1nn(C)c(NC(=O)c2ccccc2Cl)c1Br | . | - | -
SMILES | Mdm2 ligase inh | Lipid droplet | p-CIP stab down
COc1cccc(NC(=O)CCCn2nc(C)c3c(C)n(-c4ccccc4)nc3c2=O)c1 | . | - | -
COc1ccc(C(=O)NCCSC2CCCCC2)cc1 | 40.5 | - | -
O=C(Nc1ccc(-c2nc3ncccc3o2)cc1)c1ccc(Br)o1 | - | 55.7 | -
COC(=O)c1ccccc1CSc1nsc(/C=C/N(C)C)c1C#N | . | - | -
CC(=O)Cn1cnc2scc(-c3ccc(C)c(C)c3)c2c1=O | . | - | -
O=C(NCCSC1CCCCC1)c1ccccc1 | - | - | -
COc1ccc(C(CNC(=O)COc2cc(C)c(Cl)c(C)c2)N2CCCCC2)cc1 (centres undefined) | . | - | -
NC(=O)C1CCN(CC(=O)Nc2cccnc2Cl)CC1 | - | - | -
COCCNc1nc2nonc2nc1N(C)Cc1cccc2cnccc12 | 47.8 | - | -
Cc1ccc(S(=O)(=O)N2CCN(S(=O)(=O)N3CCCCCC3)CC2)cc1 | - | - | -
O=C(CNC(=O)c1ccco1)OCC(=O)c1ccc([N+](=O)[O-])cc1 | . | - | -
C/C(=N/OC(=O)C1CC1)c1cc(-c2ccc(Cl)cc2)no1 | - | - | -
CCN(CC)c1ccc(/C=C2/C(=O)c3ccc(C(=O)O)cc3C2=O)cc1 | 63.3 | - | -
CC[N+]1=C(C)C(C)(C)c2cc(C)ccc21 | - | - | -
C/C(=N/Nc1ccccc1[N+](=O)[O-])c1ccc([N+](=O)[O-])cc1 | . | - | -
COc1ccc(NC(=O)C(Cl)=C(Cl)Cl)cn1 | - | - | -
CC(C)(C)C1C/C(=C/c2ccccn2)C(=O)/C(=C/c2ccccn2)C1 (centres undefined) | - | - | -
CC1=CC2=NC(=O)/C(=C\c3ccc(OC(=O)c4ccco4)cc3)C(=N)N2O1 | - | - | -
COC(=O)c1[nH]c2c(c1C)C(=O)CC(c1cccc(OC)c1)C2 (centres undefined) | . | . | -
